# HCV core dimer – HCV core protein dimerization inhibition; TR-FRET GST/Flag-core106 dimerization, 1536-well; inhibition, % at 5 µM; hit rate 0.33% among 300,000;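 active = inhibition above the mean of all tested compounds plus 3 SD, set per screening campaign, cut at about 45% in these data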
#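 System: GST-tagged and Flag-tagged HCV core protein residues 1-106 / Input: core106 proteins, GST 13.5 nM and Flag 17 nM / Buffer or medium: KF-containing HEPES buffer, pH 7.45, DTT, CHAPS, BSA / Probe or stimulus: Eu-anti-GST and XL665-anti-Flag labelled anti-tag antibodies / Schedule: 4 h, 22.5 °C incubation / Technique: TR-FRET 671 and 617 nm emission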
# NS3 helicase inh – blocks Hepatitis C virus NS3 helicase unwinding; hit rate 0.56% among 290,000; inhibition, % at 10.9 µM; NS3 helicase DNA unwinding, Cy5 molecular beacon fluorescence;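 active = inhibition above the mean of all tested compounds plus 3 SD, set per campaign, cut at about 35% in these data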;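 also: 0% = DMSO wells and 100% = thioflavine S control wells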
#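 Assay system – hepatitis C virus NS3 helicase domain fragment enzyme · Buffer or medium – MOPS pH 6.5, MgCl2, DTT, Tween20, BSA · Reagent – Cy5/quencher beacon DNA duplex and ATP to start · Compound – single 10.9 µM dose · Timing – 1 h at 25 °C · Technique – Cy5 beacon fluorescence read at start and 1 h · Measure – % inhibition of unwinding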
# APOBEC3G inh – inhibitors of human APOBEC3G DNA deaminase; hit rate 0.28% among 330,000; inhibition, % at 20 µM; AID 493012; recombinant A3G, ssDNA deamination FAM/TAMRA fluorescence;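 active = inhibition of at least 40% at 20 µM, with no more than 30% in the related APOBEC3A deaminase screen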;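 also: plate controls were DMSO wells with A3G for no effect and wells lacking A3G enzyme for full effect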
# ABHD5 PLIN5 PPI – ABHD5-PLIN5 protein interaction inhibition | Split G. princeps luciferase complementation, luminescence, 4 h | inhibition, % at 4 µM | hit rate 0.78% among 360,000;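 active = inhibition above the mean inhibition across every tested compound plus 3 SD, cut at about 22% in these data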;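 also: 0% = DMSO only wells and the 100% control is not disclosed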
# Target sequence (Q00G26 whole entry, looked up): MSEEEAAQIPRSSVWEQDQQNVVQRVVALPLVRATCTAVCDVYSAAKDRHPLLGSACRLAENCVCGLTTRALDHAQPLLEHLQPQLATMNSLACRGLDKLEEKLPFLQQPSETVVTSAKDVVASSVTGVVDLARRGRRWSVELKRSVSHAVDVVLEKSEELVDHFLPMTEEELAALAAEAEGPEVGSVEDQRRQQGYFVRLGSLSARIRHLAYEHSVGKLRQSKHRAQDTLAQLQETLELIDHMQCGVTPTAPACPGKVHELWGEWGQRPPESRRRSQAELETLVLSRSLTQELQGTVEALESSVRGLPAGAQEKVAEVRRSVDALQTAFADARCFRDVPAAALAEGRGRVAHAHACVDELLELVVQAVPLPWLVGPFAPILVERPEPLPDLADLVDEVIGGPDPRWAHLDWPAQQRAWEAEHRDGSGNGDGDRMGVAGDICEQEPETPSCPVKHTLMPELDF
# Target sequence (Q8WTS1 whole entry, looked up): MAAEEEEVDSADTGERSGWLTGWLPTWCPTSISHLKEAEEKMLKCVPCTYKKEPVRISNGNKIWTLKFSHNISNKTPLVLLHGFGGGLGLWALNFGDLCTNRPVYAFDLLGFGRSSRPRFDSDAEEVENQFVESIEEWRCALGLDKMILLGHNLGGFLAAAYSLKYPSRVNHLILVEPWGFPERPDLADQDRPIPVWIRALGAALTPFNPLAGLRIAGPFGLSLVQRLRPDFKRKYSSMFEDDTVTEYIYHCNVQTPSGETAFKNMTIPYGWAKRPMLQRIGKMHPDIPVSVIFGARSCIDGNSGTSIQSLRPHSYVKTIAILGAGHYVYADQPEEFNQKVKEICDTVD
# A3A deaminase – inhibitors of human APOBEC3A DNA deaminase | recombinant A3A, FAM/TAMRA ssDNA deamination fluorescence | inhibition, % at 20 µM | hit rate 0.41% among 330,000 | AID 493011;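 active = at least 40% inhibition at 20 µM here, with at most 30% in a related deaminase screen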;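 also: plate controls were A3A with DMSO for no effect and wells lacking A3A enzyme for full effect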
# PRMT1 FP inh – inhibitors of human PRMT1 | hit rate 1.3% among 370,000 | recombinant PRMT1, activity-based probe fluorescence polarization | Q99873 | AID 652257 | inhibition, % at 2.79 µM;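 active = inhibition above about 21% made by adding two undisclosed values, limit read from the data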
# PRMT1 inh conf – confirmation of human PRMT1 inhibitors; shares compounds with PRMT1 FP inh; recombinant His-PRMT1, activity-based probe fluorescence polarization; inhibition, % at 2.79 µM; hit rate 42% among 3,300;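 active = mean inhibition across replicates above the hit cutoff derived for the earlier primary screen, cut at about 22% in these data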
# An asterisk follows results filed as active; / = no result shown. An excerpt weighted towards active compounds, which were near 2.9% of everything screened.
SMILES,HCV core dimer,NS3 helicase inh,APOBEC3G inh,ABHD5 PLIN5 PPI,A3A deaminase,PRMT1 FP inh,PRMT1 inh conf
CCCOc1ccc(Cc2nn3c(=O)/c(=C/c4ccco4)sc3nc2=O)cc1,3,33,3,4,28,33*,7
NC(=S)NNc1ccc(Cl)c(Cl)c1,4,0,1,-12,-2,12,/
COc1ccc(Cl)cc1-c1noc([C@@H]2O[C@H](CO)[C@@H](O)[C@H]2O)n1,/,/,/,-3,/,3,/
COc1ccc(-c2cc(-c3ccco3)[nH]c(=O)c2C#N)cc1OC,2,31,3,13,15,27*,27*
CCOc1ccc(N2C(=O)CC(NCC3CCCO3)C2=O)cc1 (centres undefined),1,1,-4,6,-2,80*,4
COC(=O)[C@]12C[C@H](CC(=O)N3CCN(C(=O)c4ccco4)CC3)C(=O)N(CCC3=CCCCC3)C1=C[C@H](C(C)C)O[C@@H]2C1CC1,/,/,/,/,/,-4,/
c1ccc(-c2ccc3ncccc3n2)cc1,/,/,/,6,/,3,/
CCOC(=O)NC1(NCc2ccccc2)Oc2ccccc2O1,-6,21,-4,3,-4,26*,5
O=C(Oc1ccccc1)c1cc(O)c(O)c(O)c1,/,/,/,2,/,/,/
O=C(N[C@H](C(=O)N1CCC[C@H]1C(=O)NCc1ccccc1)c1ccccc1)C1CCCC1,/,/,/,/,/,0,/
COCCNC(=S)N1CCC2CC1c1c(Cl)cccc12 (centres undefined),/,/,/,3,/,-2,/
COc1ccc(Cl)cc1N1C(=O)CC(N2CCN(S(=O)(=O)c3ccccc3F)CC2)C1=O (centres undefined),/,/,0,0,2,3,/
Cc1ccc(NC(=O)[C@@H]2O[C@H](CO)[C@H](O)[C@H](O)[C@H]2O)cc1C(F)(F)F,/,/,/,6,/,-3,/
O=C1CC(SC(=S)C2CCCC2=O)C(=O)N1 (centres undefined),/,/,/,-30,/,64*,82*
CN(C)CCCCCCN(C)C,/,/,/,/,/,1,/
CC1=C(C(=O)N(C(C)C)C(C)C)CC(CC(=O)NCc2cccc3ccccc23)C(=O)N1Cc1ccccc1 (centres undefined),/,/,/,-6,/,3,/
CCOC(=O)C1=C(CSc2nc(C)cc(C)c2C#N)OC(N)=C(C#N)C1c1ccccc1 (centres undefined),18,15,-5,-4,-3,1,/
CCC1(c2ccccc2)NC(=O)N(CC(=O)Nc2ccccc2N2CCCC2)C1=O (centres undefined),-7,/,-12,-3,-6,9,/
CCOC(=O)c1ccc(NC(=S)N2CCSC2c2ccc(OC)cc2)cc1 (centres undefined),1,-4,-6,-30,-6,88*,4
O=C(/C=C/c1ccco1)c1cccnc1,5,7,7,9,33,47*,19
CCOC(=O)C1CCCN(C(=O)CCc2nc3sc4c(c3c(=O)[nH]2)CCCC4)C1 (centres undefined),/,/,-7,-2,-1,0,/
CCOC(=O)C(=C1Nc2ccccc2N1)n1c(-c2cccnc2)nc2ccccc21,/,/,/,-1,/,-1,/
Cc1ccc(N2CCN(c3ccc(NC(=O)CCC(=O)O)cc3)CC2)cc1,-19,-3,-1,6,0,2,/
CCCCCCn1cc(CN2CC(N(C)C)CS2(=O)=O)nn1 (centres undefined),/,/,/,-6,/,-1,/
CCN(CC(=O)NCc1cccs1)CC(=O)Nc1cccc(S(N)(=O)=O)c1,/,/,-8,-5,-5,44*,-3
SMILES,HCV core dimer,NS3 helicase inh,APOBEC3G inh,ABHD5 PLIN5 PPI,A3A deaminase,PRMT1 FP inh,PRMT1 inh conf
O=C(CSc1ccc(Cl)cc1)N1CCN(c2ccc([N+](=O)[O-])cc2Cl)CC1,22,-11,-3,-8,-3,28*,0
O=C(O)CN1C(=O)/C(=C\c2ccccc2OCc2ccc(F)cc2)SC1=S,21,-5,3,-9,1,25*,-1
Cn1cc(Br)c(NC(=O)/C=C/C(=O)O)n1,1,4,-8,3,-4,36*,4
O=C(Nc1nc(=O)c2ccccc2s1)c1ccc(Cl)cc1,34,7,26,-8,7,32*,1
O=C(CCNc1cccc(F)c1)c1cccc([N+](=O)[O-])c1,1,-5,1,-3,2,41*,27*
CCCC[n+]1c(C)sc2ccc(C)cc21,-3,-5,10,-3,30,42*,18
COc1cc(/C=C/C(=O)OCC(=O)c2ccc3c(c2)NC(=O)CO3)ccc1OC(F)F,/,/,-1,5,11,-2,/
CCCCNC(=O)c1nc(C2CCN(S(=O)(=O)c3cccc(C(F)(F)F)c3)CC2)oc1-c1cccc(C(F)(F)F)c1,/,/,/,4,/,3,/
CC(=O)N(c1ccc2oc(=O)sc2c1)S(=O)(=O)c1ccccc1,-11,-17,2,8,0,91*,65*
Cc1cccc(N2C(=O)C(Cl)=C(N3CCOCC3)C2=O)c1,-2,28,-10,3,-2,28*,1
Cc1ccc(-c2cc(C(=O)N3CC(C)CC(C)C3)c3ccccc3n2)o1 (centres undefined),30,11,6,20,15,64*,29*
NCCS,11,-3,0,-45,3,42*,32*
COCC(=O)OCC(=O)N1N=C(c2ccc(Cl)cc2)CC1c1ccco1 (centres undefined),2,2,-1,7,2,-4,/
COc1c(CC=C(C)C)cc(C2CC(=O)c3c(O)cc(O)cc3O2)cc1CC=C(C)C (centres undefined),8,/,-9,-27,-4,1,/
O=C1CCCN1CCC1CCN(C2CC(=O)N(c3ccc(Cl)cc3)C2=O)CC1 (centres undefined),-1,3,0,18,7,50*,9
CC1CC1C(=O)Nc1nc(-c2cccs2)c(-c2cccs2)s1 (centres undefined),50*,6,0,-9,12,27*,9
Cn1cc(P(=S)(N2CCOCC2)N2CCOCC2)cc1P(=O)(N1CCOCC1)N1CCOCC1,-5,2,5,-6,-5,40*,6
CSc1ccc(C(=S)N2CCN(Cc3ccccc3)CC2)cc1,1,-1,1,-6,0,32*,38*
CC(=O)OCC1=C(C(=O)O)N2C(=O)C(NC(=O)c3ccc(COc4cccc(Cl)c4Cl)o3)C2SC1 (centres undefined),34,29,-1,17,16,37*,13

# Screening data (PubChem)
